# Assay results: ChEMBL document CHEMBL3272208, “(Vinylaryloxy)acetic acids. A new class of diuretic agents. 3. ((2-Nitro-1-alkenyl)aryloxy)acetic acids” (1976)
# Assays:
# Canis familiaris [1] = test: Diuretic activity in mongrel dog assessed as sodium level in excreted urine at 5 mg/kg, iv measured […] after dosage (reference value: 1 to 91 uequiv/min); type: functional, Canis lupus familiaris
# Summary of the method: (§1)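 Compounds were given iv to dogs as Na salts in H2O. […] The baseline is the mean of two 15-min periods before dosing. The response is the mean of two consecutive 15-min periods of maximal Na+ excretion, usually 15–45 min post-dose. Na+, K+ and Cl- are in μequiv/min and urine volume in ml/min, reported as control/drug.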
# Canis familiaris [2] = test: Diuretic activity in mongrel dog assessed as potassium level in excreted urine at 5 mg/kg, iv measured between 15 to 45 mins after dosage (reference value: 12 to 70 uequiv/min); type: functional, Canis lupus familiaris; summary of the method: as §1
# Canis familiaris [3] = test: Diuretic activity in mongrel dog assessed as chloride level in excreted urine at 5 mg/kg, iv measured between 15 to 45 mins after dosage (reference value: 1 to 65 uequiv/min); type: functional, Canis lupus familiaris; summary of the method: as §1
# Canis familiaris [4] = test: Diuretic activity in mongrel dog assessed as volume of excreted urine at 5 mg/kg, iv measured between 15 to 45 mins after dosage (reference value: 1 to 5 ml/min); type: functional, Canis lupus familiaris; summary of the method: as §1
# Canis familiaris [5] = test: Diuretic activity in mongrel dog assessed as sodium level in excreted urine at 10 mg/kg, iv measured […] after dosage (reference value: 5 to 66 uequiv/min); type: functional, Canis lupus familiaris; summary of the method: as §1
# Canis familiaris [6] = test: Diuretic activity in mongrel dog assessed as potassium level in excreted urine at 10 mg/kg, iv measured between 15 to 45 mins after dosage (reference value: 7 to 63 uequiv/min); type: functional, Canis lupus familiaris; summary of the method: as §1
# Canis familiaris [7] = test: Diuretic activity in mongrel dog assessed as chloride level in excreted urine at 10 mg/kg, iv measured between 15 to 45 mins after dosage (reference value: 3 to 64 uequiv/min); type: functional, Canis lupus familiaris
# Summary of the method: (§2)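 Compounds were given iv to dogs as Na salts in H2O. The baseline is the mean of two 15-min periods before dosing. The response is the mean of two consecutive 15-min periods of maximal Na+ excretion, usually 15–45 min post-dose. Na+, K+ and Cl- are in μequiv/min and urine volume in ml/min, reported as control/drug.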
# Canis familiaris [8] = test: Diuretic activity in mongrel dog assessed as volume of excreted urine at 10 mg/kg, iv measured between 15 to 45 mins after dosage (reference value: 1 to 4 ml/min); type: functional, Canis lupus familiaris; summary of the method: as §1
# Canis familiaris [9] = test: Diuretic activity in mongrel dog assessed as sodium level in excreted urine at 1 mg/kg, iv measured […] after dosage (reference value: 3 to 95 uequiv/min); type: functional, Canis lupus familiaris; summary of the method: as §2
# Canis familiaris [10] = test: Diuretic activity in mongrel dog assessed as potassium level in excreted urine at 1 mg/kg, iv measured between 15 to 45 mins after dosage (reference value: 6 to 47 uequiv/min); type: functional, Canis lupus familiaris; summary of the method: as §1
# Canis familiaris [11] = test: Diuretic activity in mongrel dog assessed as chloride level in excreted urine at 1 mg/kg, iv measured between 15 to 45 mins after dosage (reference value: 1 to 70 uequiv/min); type: functional, Canis lupus familiaris; summary of the method: as §2
# Canis familiaris [12] = test: Diuretic activity in mongrel dog assessed as volume of excreted urine at 1 mg/kg, iv measured between 15 to 45 mins after dosage (reference value: 1 to 4 ml/min); type: functional, Canis lupus familiaris; summary of the method: as §1
# Canis familiaris [13] = test: Diuretic activity in mongrel dog assessed as sodium level in excreted urine at 5 mg/kg, po measured for 6 hrs (reference value: 2 mequivalents); type: functional, Canis lupus familiaris
# Canis familiaris [14] = test: Diuretic activity in mongrel dog assessed as potassium level in excreted urine at 5 mg/kg, po measured for 6 hrs (reference value: 1 mequivalents); type: functional, Canis lupus familiaris
# Canis familiaris [15] = test: Diuretic activity in mongrel dog assessed as chloride level in excreted urine at 5 mg/kg, po measured for 6 hrs (reference value: 2 mequivalents); type: functional, Canis lupus familiaris
# Canis familiaris [16] = test: Diuretic activity in mongrel dog assessed as volume of excreted urine at 5 mg/kg, po measured for 6 hrs (RVb = 180 ml)
# Canis familiaris [17] = test: Diuretic activity in mongrel dog assessed as sodium level in excreted urine at 1 mg/kg, po measured for 6 hrs (reference value: 2 mequivalents); type: functional, Canis lupus familiaris
# Canis familiaris [18] = test: Diuretic activity in mongrel dog assessed as potassium level in excreted urine at 1 mg/kg, po measured for 6 hrs (reference value: 1 mequivalents); type: functional, Canis lupus familiaris
# Canis familiaris [19] = test: Diuretic activity in mongrel dog assessed as chloride level in excreted urine at 1 mg/kg, po measured for 6 hrs (reference value: 2 mequivalents); type: functional, Canis lupus familiaris
# Canis familiaris [20] = test: Diuretic activity in mongrel dog assessed as volume of excreted urine at 1 mg/kg, po measured for 6 hrs (RVb = 180 ml)
Compound,Activity (Canis familiaris [1]),Activity (Canis familiaris [2]),Activity (Canis familiaris [3]),Activity (Canis familiaris [4]),Activity (Canis familiaris [5]),Activity (Canis familiaris [6]),Activity (Canis familiaris [7]),Activity (Canis familiaris [8]),other results
CC/C(=C\c1cc(Cl)ccc1OCC(=O)O)[N+](=O)[O-],117 uEq/min,48 uEq/min,75 uEq/min,4 mL/min,,,,,
CC/C(=C\c1cc(Cl)cc(Cl)c1OCC(=O)O)[N+](=O)[O-],,,,,71 uEq/min,29 uEq/min,6 uEq/min,3 mL/min,
O=C(O)COc1ccc(/C=C/[N+](=O)[O-])cc1,80 uEq/min,35 uEq/min,5 uEq/min,2 mL/min,,,,,
C/C(=C\c1ccc(OCC(=O)O)cc1)[N+](=O)[O-],,,,,649 uEq/min,70 uEq/min,611 uEq/min,6 mL/min,Activity (Canis familiaris [9]): 82 uEq/min; Activity (Canis familiaris [10]): 12 uEq/min; Activity (Canis familiaris [11]): 61 uEq/min; Activity (Canis familiaris [12]): 2 mL/min; Activity (Canis familiaris [13]): 6 milliequivalent; Activity (Canis familiaris [14]): 2 milliequivalent; Activity (Canis familiaris [15]): 4 milliequivalent; Activity (Canis familiaris [16]): 378 mL
CC/C(=C\c1cccc(OCC(=O)O)c1)[N+](=O)[O-],,,,,452 uEq/min,76 uEq/min,639 uEq/min,7 mL/min,
CCCC/C(=C\c1ccc(OCC(=O)O)c(Cl)c1Cl)[N+](=O)[O-],,,,,,,,,Activity (Canis familiaris [9]): 322 uEq/min; Activity (Canis familiaris [10]): 78 uEq/min; Activity (Canis familiaris [11]): 364 uEq/min; Activity (Canis familiaris [12]): 4 mL/min
CCCCC/C(=C\c1ccc(OCC(=O)O)c(Cl)c1Cl)[N+](=O)[O-],,,,,,,,,Activity (Canis familiaris [9]): 179 uEq/min; Activity (Canis familiaris [10]): 56 uEq/min; Activity (Canis familiaris [11]): 269 uEq/min; Activity (Canis familiaris [12]): 3 mL/min; Activity (Canis familiaris [17]): 10 milliequivalent; Activity (Canis familiaris [18]): 3 milliequivalent; Activity (Canis familiaris [19]): 9 milliequivalent; Activity (Canis familiaris [20]): 413 mL
O=C(O)COc1c(Cl)cc(Cl)cc1/C=C/[N+](=O)[O-],33 uEq/min,33 uEq/min,3 uEq/min,2 mL/min,,,,,
C/C(=C\c1cc(Cl)cc(Cl)c1OCC(=O)O)[N+](=O)[O-],80 uEq/min,25 uEq/min,41 uEq/min,3 mL/min,,,,,
C/C(=C\c1ccc(C(=O)O)cc1Cl)[N+](=O)[O-],,,,,364 uEq/min,45 uEq/min,335 uEq/min,7 mL/min,
CC/C(=C\c1ccc(C(=O)O)cc1Cl)[N+](=O)[O-],,,,,182 uEq/min,63 uEq/min,146 uEq/min,3 mL/min,
CC/C(=C\c1ccc(OCCCC(=O)O)c(Cl)c1Cl)[N+](=O)[O-],62 uEq/min,29 uEq/min,28 uEq/min,3 mL/min,,,,,
COC(=O)COc1ccc(/C=C(\C)[N+](=O)[O-])c(Cl)c1Cl,,,,,,,,,Activity (Canis familiaris [13]): 37 milliequivalent; Activity (Canis familiaris [14]): 7 milliequivalent; Activity (Canis familiaris [15]): 47 milliequivalent; Activity (Canis familiaris [16]): 769 mL
CC(=O)/C=C/c1ccc(OCC(=O)O)c(Cl)c1Cl,911 uEq/min,76 uEq/min,1080 µequiv/min,8 mL/min,,,,,
